Laboratory results from PMC3076219 (European journal of immunology, 2009).
“Also recorded” adds a separate entry of the source.

Tests used:
neutrophils [1] = conditions: cited from earlier work
monocytes [2] = test: Migration of monocytes, 24-well Transwell; assay type: cell-based, human; conditions: LL-37 5 µM, Fig. 7F
Method in brief: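 CFSE-labelled monocytes or THP-1 cells (5 µM, 5 min RT) at 2×10^6/mL in phenol-red-free RPMI 1640 with 1% FBS went in the Transwell upper chamber (3-µm pores). Stimuli in the lower chamber included CXCL1 50 nM, WKYMVm 5 µM and ATP/BzATP 50 µM. Cells were used with or without 20 min preincubation with 10 µM CXCR2 antagonist. Incubation at 37 °C lasted 90 min for monocytes and 2 h for THP-1. Lower-well cells were read at 495 nm against a standard curve, in quadruplicate.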

neutrophils [3] = test: Calcium mobilization of neutrophils; assay type: cell-based, human
neutrophils [4] = conditions: ref [27]; cited from earlier work
neutrophils [5] = test: Neutrophil migration, 24-well Transwell; assay type: cell-based, human; conditions: Fig. 6H
Method in brief: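 CFSE-labelled human neutrophils (5 µM, 5 min RT) at 5×10^6/mL in phenol-red-free RPMI 1640 with 1% FBS went in the Transwell upper chamber (3-µm pores). The lower chamber held test peptide (1 or 5 µM) or medium. Some cells were first preincubated 20 min with 10 µM CXCR2 antagonist. After 1 h at 37 °C, migrated cells were read at 495 nm against a standard curve. Quadruplicate; unpaired t-test.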

CXCR1 [6] = conditions: indirect, inside-out signaling; ref [16]; cited from earlier work
CXCR2 [7] = conditions: indirect, inside-out signaling; ref [16]; cited from earlier work
FPR2 = FPR2 surface expression on monocytes; assay type: cell-based, human; conditions: Supporting information Fig. 2
THP-1 cells = test: Calcium mobilization in THP-1 cells; assay type: cell-based; conditions: Fig. 7C
Method in brief: (§1)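 Peripheral blood monocytes (kit-isolated from PBMC, CD14-checked) or THP-1 cells at 10^7/mL were loaded with 5 µM Indo-1-AM for 7 min at 37 °C, then held 10 min at RT and washed in cold PBS. Cells were run at 2×10^6/mL in KRP (PBS, 1.5 mM CaCl2, 1.5 mM MgSO4). After baseline they got a first stimulus, then a second. Flow cytometry used 351 nm excitation and the 405:485 nm ratio, gating live cells. Three independent experiments.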

CXCR1 [8] = test: CXCR1 surface expression on neutrophils, flow cytometry; assay type: cell-based, human; conditions: WKYMVm 1 µM, 10 µM, 100 µM; 3h; Fig. 2B
Method in brief: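 Human blood neutrophils were isolated by dextran sedimentation and Ficoll (>95% CD16+) and held at 5×10^6/mL in RPMI 1640 with 1% FBS. They were treated 3h with a dose series (test peptide 1–10 µM; chemokines 1, 5, 10, 50 nM) or with 5 µM for 0.5–3h. Cells were blocked in 10% human serum and stained with anti-CXCR1-APC/anti-CXCR2-FITC or anti-P2X7-FITC, plus anti-CD16. Read-out was flow cytometry GMFI.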

CXCR2 [9] = test: CXCR2 surface expression on neutrophils, flow cytometry; assay type: cell-based, human; conditions: WKYMVm 1 µM, 10 µM, 100 µM; 3h; Fig. 2B
monocytes [10] = test: Calcium mobilization in monocytes; assay type: cell-based, human; conditions: ATP or WKYMVm first, then LL-37; Fig. 7D
Method in brief: as §1

neutrophils [11] = test: Cross-desensitization of calcium mobilization of neutrophils; assay type: cell-based, human; conditions: WKYMVm first
CXCR2 [12] = test: CXCR2 surface expression on monocytes; assay type: cell-based, human; conditions: Supporting information Fig. 2
neutrophils [13] = conditions: ref [66]; cited from earlier work

O=C(Nc1ccc([N+](=O)[O-])cc1O)Nc1ccccc1Br [SB225002]
inhibition of neutrophil migration with CXCL1 or CXCL8 (neutrophils [1]; SB225002, ref [27]): dose dependent inhibition
inhibition of CXCL1 and CXCL7 stimulated neutrophil migration (neutrophils [1]; ref [27]): completely inhibited
inhibition of CXCL8 stimulated neutrophil migration (neutrophils [1]; ref [27]): partially inhibited
inhibition of LL-37-stimulated monocyte migration (monocytes [2]; SB225002 10 µM, 20 min preincubation): blocked
reduction of [Ca2+]i for LL-37 (neutrophils [3]; SB225002 10 µM, then 180 s later LL-37 5 µM, Fig. 6A): > 90%
inhibition of calcium mobilization for ATP (neutrophils [3]; SB225002 10 µM, ATP 5 µM, Fig. 6F): not for fMLF (Fig. 6E), ATP
inhibition of calcium mobilization for CXCL1 (neutrophils [3]; SB225002 10 µM, CXCL1 10 nM, Fig. 6C): complete inhibition
inhibition of calcium mobilization for CXCL7 (neutrophils [3]; SB225002 10 µM, CXCL7 10 nM, Fig. 6B): complete inhibition
inhibition of CXCL8 stimulation ([Ca2+]i) (neutrophils [3]; SB225002 10 µM, CXCL8 10 nM, Fig. 6D): about 50%
inhibition of calcium mobilization for WKYMVm (neutrophils [3]; SB225002 10 µM, WKYMVm 5 µM, Fig. 6G): not for fMLF (Fig. 6E), ATP (Fig. 6F) or WKYMVm
inhibition of calcium mobilization for fMLF (neutrophils [3]; SB225002 10 µM, fMLF 100 nM, Fig. 6E): not for fMLF
inhibition of [Ca2+]i of neutrophils treated with CXCL1 or CXCL8 (neutrophils [4]): dose dependent inhibition
migration of SB225002 treated controls (neutrophils [5]; SB225002 10 µM without LL-37): did not interfere with cell migration
inhibition of LL-37-induced neutrophil migration (neutrophils [5]; SB225002 10 µM, 20 min pretreatment, LL-37 5 µM, p<0.05): completely inhibited; also recorded: completely block

TNFα
CXCR1 down-regulation (CXCR1 [6]): cause down-regulation of CXCR2 and CXCR1
CXCR2 down-regulation (CXCR2 [7]): cause down-regulation of CXCR2 and CXCR1

WKYMVm [reference compound]
FPR2 down-regulation on monocytes (FPR2): down regulated FPR2 and CXCR2
calcium signal in THP-1 cells (THP-1 cells): but not WKYMVm gives a robust calcium signal
block of LL-37 induced signal by WKYMVm pretreatment (THP-1 cells; WKYMVm first, then LL-37, THP-1): does not block the LL-37 induced signal
stimulation of migration of monocytes (monocytes [2]; CXCL1 50 nM, WKYMVm 5 µM, ATP 50 µM, BzATP 50 µM, 90 min, 37°C): only LL-37 stimulated migration of monocytes
CXCR1 surface expression (CXCR1 [8]): caused down-regulation of both CXCR2 and CXCR1 expression with similar kinetics
CXCR2 surface expression (CXCR2 [9]): caused down-regulation of both CXCR2 and CXCR1 expression with similar kinetics
cross-block of LL-37 stimulated calcium mobilization in monocytes (monocytes [10]): neither ATP nor WKYMVm cross-block LL-37 stimulated calcium mobilization
cross-desensitization of CXCL1 response by WKYMVm (neutrophils [11]; then CXCL1, Supporting information Fig. 3E-F): this was the case for CXCL1
cross-desensitization of LL-37 response by WKYMVm (neutrophils [11]; then LL-37, Supporting information Fig. 3C-D): able to block LL-37 stimulated calcium mobilization
calcium flux response in the absence of extracellular Ca2+ (neutrophils [3]; PBS without calcium and magnesium, LL-37 5 µM, WKYMVm 5 µM, ATP 5 µM, Fig. 3C): capable of generating a calcium flux response
CXCR2 down-regulation on monocytes (CXCR2 [12]): down regulated FPR2 and CXCR2

pertussis toxin [PTX]
block of FPR- and CXCR-induced oxidase activity of neutrophils (neutrophils [13]): able to block
block of CXCL8, fMLF, LTB4, CXCL6, and MNCF stimulated neutrophil migration (neutrophils [1]; ref [33], [63], [65]): able to block
